From ChEMBL document CHEMBL2177092, “Phosphoramidate ProTides of the anticancer agent FUDR successfully deliver the preformed bioactive monophosphate in cells and confer advantage over the parent nucleoside” (J Med Chem, 2011)

Test system: CCRF-CEM
Test: Ratio of IC50 for human CEM cells expressing human ENT1 transporter in presence of NBMPR to IC50 for human CEM cells expressing human ENT1 transporter
Type: functional
Settings: not given
Method in brief: (§1)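 Human T-lymphocyte CEM cells with (CEM/hEnt-1) or lacking (CEM/hEnt-0) the hENT1 transporter were seeded at 60 000 cells/well with graded compound concentrations. Transporter-inhibition runs added dipyridamole (10 μM) or NBMPR (10 μM) to CEM/hEnt-1 cells. […] Ratios are formed against untreated CEM/hEnt-1 IC50. Mean of 2–4 experiments.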
For `CC(C)(NP(=O)(OC[C@H]1O[C@@H](n2cc(F)c(=O)[nH]c2=O)C[C@@H]1O)Oc1ccccc1)C(=O)OCc1ccccc1` (mixture of isomers), the “Ratio IC50” value was 2.
For `O=c1[nH]c(=O)n([C@H]2C[C@H](O)[C@@H](COP(=O)(O)O)O2)cc1F` [5-FLUORODEOXYURIDYLATE], the “Ratio IC50” value was 20.

Test system: CCRF-CEM
Test: Ratio of IC50 for human CEM cells expressing human ENT1 transporter in presence of dipyridamole to IC50 for human CEM cells expressing human ENT1 transporter
Type: functional
Settings: not given
Method in brief: as §1
In the case of `CC(C)(NP(=O)(OC[C@H]1O[C@@H](n2cc(F)c(=O)[nH]c2=O)C[C@@H]1O)Oc1ccccc1)C(=O)OCc1ccccc1` (mixture of isomers), the “Ratio IC50” value is reported as 2.
In the case of `O=c1[nH]c(=O)n([C@H]2C[C@H](O)[C@@H](COP(=O)(O)O)O2)cc1F` [5-FLUORODEOXYURIDYLATE], the “Ratio IC50” value is reported as 20.

Test system: CCRF-CEM
Test: Ratio of IC50 for ENT1 transporter-deficient human CEM cells to IC50 for human CEM cells expressing human ENT1 transporter after 72 hrs by cell counting
Type: functional
Settings: not given
Method in brief: as §1
For `CC(C)(NP(=O)(OC[C@H]1O[C@@H](n2cc(F)c(=O)[nH]c2=O)C[C@@H]1O)Oc1ccccc1)C(=O)OCc1ccccc1` (mixture of isomers), the “Ratio IC50” value was 7.
For `O=c1[nH]c(=O)n([C@H]2C[C@H](O)[C@@H](COP(=O)(O)O)O2)cc1F` [5-FLUORODEOXYURIDYLATE], the Ratio IC50 was 72.

Test system: CCRF-CEM
Test: Cytostatic activity against human CEM cells expressing human ENT1 transporter after 72 hrs by cell counting in presence of NBMPR
Type: functional, cell-based
Settings: not given
Method in brief: (§2)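 CEM/hEnt-1 cells with 10 μM dipyridamole or 10 μM NBMPR added alongside graded compound levels, in DMEM with 10% FBS, 10 mM Hepes and 1 mM sodium pyruvate at 37 °C under 5% CO2. Seeded at 60 000 cells/well, counted by Coulter counter after 3 days.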
With `CC(C)(NP(=O)(OC[C@H]1O[C@@H](n2cc(F)c(=O)[nH]c2=O)C[C@@H]1O)Oc1ccccc1)C(=O)OCc1ccccc1` (mixture of isomers) the IC50 was 610 nM.
`O=c1[nH]c(=O)n([C@H]2C[C@H](O)[C@@H](COP(=O)(O)O)O2)cc1F` [5-FLUORODEOXYURIDYLATE] gave an IC50 of 1060 nM.

Test system: CCRF-CEM
Test: Cytostatic activity against human CEM cells expressing human ENT1 transporter after 72 hrs by cell counting in presence of dipyridamole
Type: functional, cell-based
Settings: not given
Method in brief: as §2
`CC(C)(NP(=O)(OC[C@H]1O[C@@H](n2cc(F)c(=O)[nH]c2=O)C[C@@H]1O)Oc1ccccc1)C(=O)OCc1ccccc1` (mixture of isomers) gave an IC50 of 260 nM.
In the case of `O=c1[nH]c(=O)n([C@H]2C[C@H](O)[C@@H](COP(=O)(O)O)O2)cc1F` [5-FLUORODEOXYURIDYLATE], the IC50 is reported as 1740 nM.

Test system: CCRF-CEM
Test: Cytostatic activity against human CEM cells expressing human ENT1 transporter after 72 hrs by cell counting
Type: functional, cell-based
Settings: not given
Method in brief: (§3)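 Suspension leukemia cells in DMEM with 10% FBS, 10 mM Hepes and 1 mM sodium pyruvate at 37 °C under 5% CO2. Seeded at 60 000 cells/well with graded compound levels. Grown 48 h (L1210) or 72 h (CEM), then counted by Coulter counter. […] Mean ± SD of two to four independent experiments.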
Work on `CC(C)(NP(=O)(OC[C@H]1O[C@@H](n2cc(F)c(=O)[nH]c2=O)C[C@@H]1O)Oc1ccccc1)C(=O)OCc1ccccc1` (mixture of isomers) yielded an IC50 of 170 nM.
Compound `O=c1[nH]c(=O)n([C@H]2C[C@H](O)[C@@H](COP(=O)(O)O)O2)cc1F` [5-FLUORODEOXYURIDYLATE] has an IC50 of 50 nM.

Test system: CCRF-CEM
Test: Cytostatic activity against ENT1 transporter-deficient human CEM cells after 72 hrs by cell counting
Type: functional, cell-based
Settings: not given
Method in brief: as §3
In the case of `CC(C)(NP(=O)(OC[C@H]1O[C@@H](n2cc(F)c(=O)[nH]c2=O)C[C@@H]1O)Oc1ccccc1)C(=O)OCc1ccccc1` (mixture of isomers), the IC50 is reported as 1200 nM.
For `O=c1[nH]c(=O)n([C@H]2C[C@H](O)[C@@H](COP(=O)(O)O)O2)cc1F` [5-FLUORODEOXYURIDYLATE], the IC50 was 3600 nM.

Test system: L1210
Test: Ratio of IC50 for Mycoplasma hyorhinis-infected mouse L1210 cells to IC50 for mouse L1210/0 cells after 48 hrs by cell counting
Type: functional
Settings: not given
Method in brief: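 Murine L1210/0 cells were compared with L1210/TK cells, selected for resistance to 5-bromo-2'-dUrd, and with L1210.Hyor cells, chronically infected with Mycoplasma hyorhinis. Cells were grown in DMEM with 10% FBS, 10 mM Hepes and 1 mM pyruvate at 37 °C and 5% CO2, then seeded at 60 000 cells/well with compound. They were Coulter-counted after 48 h. […] Mean of 2–4 experiments.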
With `CC(C)(NP(=O)(OC[C@H]1O[C@@H](n2cc(F)c(=O)[nH]c2=O)C[C@@H]1O)Oc1ccccc1)C(=O)OCc1ccccc1` (mixture of isomers) the “Ratio IC50” value was 0.69.

Test system: L1210
Test: Cytostatic activity against Mycoplasma hyorhinis-infected mouse L1210 cells after 48 hrs by cell counting
Type: functional, cell-based
Settings: L1210, 48 h
Method in brief: (§4)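 Suspension leukemia cells in DMEM with 10% FBS, 10 mM Hepes and 1 mM sodium pyruvate at 37 °C under 5% CO2. Seeded at 60 000 cells/well with graded compound levels. Grown 48 h (L1210) or 72 h (CEM), then counted by Coulter counter. Mean ± SD of two to four independent experiments.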
`CC(C)(NP(=O)(OC[C@H]1O[C@@H](n2cc(F)c(=O)[nH]c2=O)C[C@@H]1O)Oc1ccccc1)C(=O)OCc1ccccc1` (mixture of isomers) gave an IC50 of 20 nM.

Test system: HeLa
Test: Cytostatic activity against human HeLa cells […] by cell counting
Type: functional, cell-based
Settings: not given
Compound `CC(C)(NP(=O)(OC[C@H]1O[C@@H](n2cc(F)c(=O)[nH]c2=O)C[C@@H]1O)Oc1ccccc1)C(=O)OCc1ccccc1` (mixture of isomers) has an IC50 of 240 nM.

Test system: HeLa
Test: Cytostatic activity against thymidine-kinase deficient human HeLa cells […]
Type: functional, cell-based
Settings: not given
`CC(C)(NP(=O)(OC[C@H]1O[C@@H](n2cc(F)c(=O)[nH]c2=O)C[C@@H]1O)Oc1ccccc1)C(=O)OCc1ccccc1` (mixture of isomers) showed an IC50 of 3700 nM.

Test system: CCRF-CEM
Test: Cytostatic activity against thymidine-kinase deficient human CEM cells after 72 hrs by cell counting
Type: functional, cell-based
Settings: not given
Method in brief: as §4
For `CC(C)(NP(=O)(OC[C@H]1O[C@@H](n2cc(F)c(=O)[nH]c2=O)C[C@@H]1O)Oc1ccccc1)C(=O)OCc1ccccc1` (mixture of isomers), the IC50 was 4800 nM.

Test system: CCRF-CEM
Test: Cytostatic activity against human CEM/0 cells after 72 hrs by cell counting
Type: functional, cell-based
Settings: not given
Method in brief: as §3
Work on `CC(C)(NP(=O)(OC[C@H]1O[C@@H](n2cc(F)c(=O)[nH]c2=O)C[C@@H]1O)Oc1ccccc1)C(=O)OCc1ccccc1` (mixture of isomers) yielded an IC50 of 230 nM.

Test system: not listed separately
Test: Cytostatic activity against mouse L1210/0 cells after 48 hrs by cell counting
Type: functional, cell-based
Settings: L1210/0, 48 h
Method in brief: as §4
Compound `CC(C)(NP(=O)(OC[C@H]1O[C@@H](n2cc(F)c(=O)[nH]c2=O)C[C@@H]1O)Oc1ccccc1)C(=O)OCc1ccccc1` (mixture of isomers) has an IC50 of 29 nM.

Test system: L1210
Test: Cytostatic activity against thymidine-kinase deficient mouse L1210 cells after 48 hrs by cell counting
Type: functional, cell-based
Settings: L1210, 48 h
Method in brief: as §4
With `CC(C)(NP(=O)(OC[C@H]1O[C@@H](n2cc(F)c(=O)[nH]c2=O)C[C@@H]1O)Oc1ccccc1)C(=O)OCc1ccccc1` (mixture of isomers) the IC50 was 180 nM.
